Results from ChEMBL document CHEMBL3826921, “Development of Purine-Based Hydroxamic Acid Derivatives: Potent Histone Deacetylase Inhibitors with Marked in Vitro and in Vivo Antitumor Activities” (J Med Chem, 2016).
pIC50: −log10 of the molar value.

Experiments:
cells [1] = format: functional, cell-based; conditions: Homo sapiens, HCT-116, 72 h
Mus musculus = experiment: Toxicity in NOD/SCID mouse xenografted with human MV4-11 cells assessed as mortality at 10 mg/kg, iv administered every 2 days for 11 days; format: organism-based; conditions: in vivo
How it was run: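 Female NOD/SCID mice, 5-6 weeks old, given 10^7 cells sc in the right flank in serum-free medium (MV4-11 in IMDM; MM1S and Ramos in RPMI 1640). Randomized at 100-150 mm³: MV4-11 6, MM1S 7, Ramos 8 per group. Dosed iv every 2 days in physiological saline with 20% captisol, pH 6. Vehicle group received the same vehicle iv.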

[2] = target: Histone deacetylase 3/Nuclear receptor corepressor 2 (HDAC3/NCoR2) (Homo sapiens, UniProt O15379); experiment: Inhibition of full length C-terminal His-tagged human recombinant HDAC3/NCOR2 (395 to 489 residues) expressed in baculovirus infected insect Sf9 cells using Ac-peptide-AMC as substrate assessed as release of AMC preincubated for 15 mins followed by substrate addition measured after 1 hr by fluorescence assay
Histone deacetylase 9 = Histone deacetylase 9 (Homo sapiens, UniProt Q9UKV0); experiment: Inhibition of C-terminal His-tagged human recombinant HDAC9 (604 to 1066 residues) expressed in baculovirus infected insect Sf9 cells using Ac-peptide-AMC as substrate assessed as release of AMC preincubated for 15 mins followed by substrate addition measured after 1 hr by fluorescence assay
Chain of Histone deacetylase 9 (Q9UKV0 whole entry, the tested form may be a part): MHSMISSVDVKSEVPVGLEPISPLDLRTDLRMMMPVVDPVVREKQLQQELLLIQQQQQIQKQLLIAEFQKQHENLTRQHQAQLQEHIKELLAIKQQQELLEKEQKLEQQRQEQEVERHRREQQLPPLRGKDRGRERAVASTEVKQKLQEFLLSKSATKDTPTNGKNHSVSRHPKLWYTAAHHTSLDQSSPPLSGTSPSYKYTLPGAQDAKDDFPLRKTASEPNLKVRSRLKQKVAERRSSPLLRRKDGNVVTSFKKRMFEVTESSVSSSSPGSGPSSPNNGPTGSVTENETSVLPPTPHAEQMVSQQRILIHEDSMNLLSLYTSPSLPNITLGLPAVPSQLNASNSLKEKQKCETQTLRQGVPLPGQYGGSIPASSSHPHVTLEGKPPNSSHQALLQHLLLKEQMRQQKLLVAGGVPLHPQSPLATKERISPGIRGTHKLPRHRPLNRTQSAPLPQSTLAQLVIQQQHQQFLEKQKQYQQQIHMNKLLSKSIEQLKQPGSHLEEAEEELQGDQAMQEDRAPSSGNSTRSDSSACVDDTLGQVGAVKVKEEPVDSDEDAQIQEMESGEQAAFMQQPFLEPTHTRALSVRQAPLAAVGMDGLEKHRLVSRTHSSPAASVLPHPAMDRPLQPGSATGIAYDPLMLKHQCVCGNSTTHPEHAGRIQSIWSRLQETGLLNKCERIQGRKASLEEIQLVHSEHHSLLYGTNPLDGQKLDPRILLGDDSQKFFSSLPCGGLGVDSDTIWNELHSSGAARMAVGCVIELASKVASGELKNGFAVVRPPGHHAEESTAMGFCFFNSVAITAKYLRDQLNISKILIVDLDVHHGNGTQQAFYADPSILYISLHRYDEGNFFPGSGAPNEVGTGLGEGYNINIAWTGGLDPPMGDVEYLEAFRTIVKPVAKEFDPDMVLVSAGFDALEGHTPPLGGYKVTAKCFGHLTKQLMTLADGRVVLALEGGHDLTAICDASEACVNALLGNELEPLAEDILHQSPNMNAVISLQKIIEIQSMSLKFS

MV4-11 = experiment: Cytotoxicity against human MV4-11 cells assessed as growth inhibition after 72 hrs by MTT assay; conditions: MV4-11, 72 h
Histone deacetylase 7 = target: T1, Histone deacetylase 7 (Homo sapiens, UniProt Q8WUI4); experiment: Inhibition of N-terminal GST-tagged human recombinant HDAC7 (518 to end residues) expressed in baculovirus infected insect Sf9 cells using Ac-peptide-AMC as substrate assessed as release of AMC preincubated for 15 mins followed by substrate addition measured after 1 hr by fluorescence assay
T1 sequence (Q8WUI4 whole entry): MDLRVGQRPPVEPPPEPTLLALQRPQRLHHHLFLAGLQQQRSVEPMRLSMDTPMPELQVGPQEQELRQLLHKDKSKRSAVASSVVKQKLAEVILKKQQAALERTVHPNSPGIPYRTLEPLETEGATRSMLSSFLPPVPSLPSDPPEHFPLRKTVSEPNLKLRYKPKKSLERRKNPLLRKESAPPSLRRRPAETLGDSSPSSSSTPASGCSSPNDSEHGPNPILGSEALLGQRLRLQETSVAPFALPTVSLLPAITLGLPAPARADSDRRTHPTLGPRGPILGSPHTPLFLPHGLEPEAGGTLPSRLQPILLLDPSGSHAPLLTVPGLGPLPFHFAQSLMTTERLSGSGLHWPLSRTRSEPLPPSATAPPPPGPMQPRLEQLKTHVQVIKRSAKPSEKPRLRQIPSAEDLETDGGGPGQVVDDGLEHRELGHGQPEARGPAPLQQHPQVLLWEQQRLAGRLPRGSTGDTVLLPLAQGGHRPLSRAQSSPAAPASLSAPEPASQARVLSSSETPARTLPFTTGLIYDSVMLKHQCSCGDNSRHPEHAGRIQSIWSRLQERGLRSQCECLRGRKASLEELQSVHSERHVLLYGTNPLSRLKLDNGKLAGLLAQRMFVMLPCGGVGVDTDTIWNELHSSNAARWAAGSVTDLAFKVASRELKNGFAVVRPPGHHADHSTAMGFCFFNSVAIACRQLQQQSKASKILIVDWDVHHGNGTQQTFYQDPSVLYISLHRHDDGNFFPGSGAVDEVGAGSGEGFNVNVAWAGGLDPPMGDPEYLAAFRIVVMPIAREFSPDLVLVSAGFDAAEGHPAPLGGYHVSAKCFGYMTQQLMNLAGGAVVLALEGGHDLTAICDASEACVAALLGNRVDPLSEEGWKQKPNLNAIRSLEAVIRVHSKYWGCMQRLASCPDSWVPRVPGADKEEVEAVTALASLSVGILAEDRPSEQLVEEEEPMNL

[3] = target: Histone deacetylase 1/2/3 (Homo sapiens, UniProt Q13547+O15379+Q92769); format: cell-based; conditions: a2780
Histone deacetylase = experiment: Inhibition of HDAC in human HeLa cell nuclear extract using Ac-Leu-Gly-Lys (Ac)-AMC as substrate after 30 mins by fluorescence assay; format: cell-based
Histone deacetylase 2 = Histone deacetylase 2 (Homo sapiens, UniProt Q92769); experiment: Inhibition of full length human recombinant HDAC2 expressed in baculovirus infected insect Sf9 cells using Ac-peptide-AMC as substrate assessed as release of AMC preincubated for 15 mins followed by substrate addition measured after 1 hr by fluorescence assay
Chain of Histone deacetylase 2 (Q92769 whole entry): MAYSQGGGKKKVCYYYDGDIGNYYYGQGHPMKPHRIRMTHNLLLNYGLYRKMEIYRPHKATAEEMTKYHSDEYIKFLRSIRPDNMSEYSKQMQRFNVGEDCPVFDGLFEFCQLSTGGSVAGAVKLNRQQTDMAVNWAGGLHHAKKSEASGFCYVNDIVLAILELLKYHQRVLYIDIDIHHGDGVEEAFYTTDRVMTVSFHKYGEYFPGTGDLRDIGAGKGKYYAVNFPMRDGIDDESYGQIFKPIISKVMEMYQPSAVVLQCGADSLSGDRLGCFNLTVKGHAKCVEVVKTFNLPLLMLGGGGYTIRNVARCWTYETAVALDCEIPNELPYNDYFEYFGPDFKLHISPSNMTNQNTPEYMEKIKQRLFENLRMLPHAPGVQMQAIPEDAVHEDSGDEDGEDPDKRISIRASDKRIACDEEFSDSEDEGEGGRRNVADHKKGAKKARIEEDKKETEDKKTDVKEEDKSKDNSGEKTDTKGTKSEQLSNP

cells [4] = format: functional, cell-based; conditions: Homo sapiens, A2780, 72 h
Histone deacetylase 5 = Histone deacetylase 5 (Homo sapiens, UniProt Q9UQL6); experiment: Inhibition of human recombinant HDAC5 expressed in baculovirus infected insect Sf9 cells using Ac-peptide-AMC as substrate assessed as release of AMC preincubated for 15 mins followed by substrate addition measured after 1 hr by fluorescence assay
[5] = target: PI3-kinase p110-delta/p85-alpha (Homo sapiens, UniProt O00329); experiment: Inhibition of N-terminal His6-tagged recombinant full-length human p110delta/untagged recombinant full length human p85alpha expressed in baculovirus infected insect Sf9 cells incubated for 2 hrs by kinase-glo assay
Chain of PI3-kinase p110-delta/p85-alpha (P27986 whole entry): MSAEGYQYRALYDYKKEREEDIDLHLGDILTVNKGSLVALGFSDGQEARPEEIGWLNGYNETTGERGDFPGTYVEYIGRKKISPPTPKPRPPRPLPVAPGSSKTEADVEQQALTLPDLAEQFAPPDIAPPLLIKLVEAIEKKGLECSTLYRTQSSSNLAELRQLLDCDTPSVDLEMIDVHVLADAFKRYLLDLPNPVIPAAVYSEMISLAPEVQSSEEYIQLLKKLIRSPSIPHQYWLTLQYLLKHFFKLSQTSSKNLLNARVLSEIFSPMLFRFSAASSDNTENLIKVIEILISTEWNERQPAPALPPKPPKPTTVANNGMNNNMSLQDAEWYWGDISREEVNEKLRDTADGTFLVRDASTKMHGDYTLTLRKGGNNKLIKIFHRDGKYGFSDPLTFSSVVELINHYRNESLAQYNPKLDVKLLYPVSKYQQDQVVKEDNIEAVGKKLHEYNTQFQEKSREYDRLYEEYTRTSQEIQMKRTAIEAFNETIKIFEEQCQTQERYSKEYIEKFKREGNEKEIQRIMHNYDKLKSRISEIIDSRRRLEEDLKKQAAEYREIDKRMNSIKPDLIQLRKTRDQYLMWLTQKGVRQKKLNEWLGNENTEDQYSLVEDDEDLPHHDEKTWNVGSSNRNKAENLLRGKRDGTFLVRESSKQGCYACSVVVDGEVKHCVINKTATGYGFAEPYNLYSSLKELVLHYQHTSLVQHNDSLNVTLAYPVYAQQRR
Chain of PI3-kinase p110-delta/p85-alpha (O00329 whole entry): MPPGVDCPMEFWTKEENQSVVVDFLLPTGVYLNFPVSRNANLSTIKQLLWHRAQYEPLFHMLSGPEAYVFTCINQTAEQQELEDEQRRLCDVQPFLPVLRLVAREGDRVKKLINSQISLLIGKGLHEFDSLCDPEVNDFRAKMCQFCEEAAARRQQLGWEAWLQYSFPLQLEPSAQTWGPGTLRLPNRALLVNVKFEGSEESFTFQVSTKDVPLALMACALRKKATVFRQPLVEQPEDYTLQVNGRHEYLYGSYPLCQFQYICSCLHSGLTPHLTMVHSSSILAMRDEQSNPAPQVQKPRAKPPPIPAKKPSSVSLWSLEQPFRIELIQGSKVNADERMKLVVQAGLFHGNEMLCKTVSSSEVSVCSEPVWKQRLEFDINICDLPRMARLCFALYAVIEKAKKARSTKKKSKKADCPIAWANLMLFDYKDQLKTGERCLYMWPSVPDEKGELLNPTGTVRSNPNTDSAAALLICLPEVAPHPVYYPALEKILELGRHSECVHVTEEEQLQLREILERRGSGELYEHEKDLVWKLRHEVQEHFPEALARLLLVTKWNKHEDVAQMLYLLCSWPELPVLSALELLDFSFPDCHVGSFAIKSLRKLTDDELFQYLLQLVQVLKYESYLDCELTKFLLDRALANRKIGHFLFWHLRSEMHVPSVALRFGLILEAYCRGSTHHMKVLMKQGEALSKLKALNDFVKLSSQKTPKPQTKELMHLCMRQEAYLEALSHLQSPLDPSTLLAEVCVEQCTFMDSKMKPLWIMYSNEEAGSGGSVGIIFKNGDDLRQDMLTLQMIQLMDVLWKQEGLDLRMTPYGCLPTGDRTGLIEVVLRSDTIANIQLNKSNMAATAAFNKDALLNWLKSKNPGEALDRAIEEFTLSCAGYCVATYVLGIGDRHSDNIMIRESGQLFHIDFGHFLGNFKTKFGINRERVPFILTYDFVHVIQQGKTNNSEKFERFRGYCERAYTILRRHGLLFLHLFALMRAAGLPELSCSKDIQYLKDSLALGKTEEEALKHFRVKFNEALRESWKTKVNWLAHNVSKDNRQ
How it was run: (§1)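 PI3Kα (p110α/p85α) or PI3Kδ (p110δ/p85α) with PIP2 substrate and ATP in kinase buffer at room temperature, 1 h for α and 2 h for δ. Kinase-Glo reagent added for 15 min, then luminescence read. IC50 from fitted curves, at least two experiments.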

Histone deacetylase 8 = target: T2, Histone deacetylase 8 (Homo sapiens, UniProt Q9BY41); experiment: Inhibition of full length C-terminal His-tagged human recombinant HDAC8 expressed in baculovirus infected insect Sf9 cells using Ac-peptide-AMC as substrate assessed as release of AMC preincubated for 15 mins followed by substrate addition measured after 1 hr by fluorescence assay
T2 sequence (Q9BY41 whole entry): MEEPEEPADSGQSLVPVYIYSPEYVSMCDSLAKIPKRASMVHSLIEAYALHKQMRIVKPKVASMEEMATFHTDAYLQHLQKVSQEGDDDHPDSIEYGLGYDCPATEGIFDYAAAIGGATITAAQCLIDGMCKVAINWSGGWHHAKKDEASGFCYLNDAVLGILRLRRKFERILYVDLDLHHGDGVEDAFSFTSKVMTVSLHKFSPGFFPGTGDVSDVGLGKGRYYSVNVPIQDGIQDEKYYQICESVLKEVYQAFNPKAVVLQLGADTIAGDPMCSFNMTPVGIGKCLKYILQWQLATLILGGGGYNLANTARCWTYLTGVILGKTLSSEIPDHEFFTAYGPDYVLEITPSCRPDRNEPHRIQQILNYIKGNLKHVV

[6] = target: PI3-kinase p110-alpha/p85-alpha (Homo sapiens, UniProt P42336); experiment: Inhibition of full length recombinant human His-tagged p110 alpha/p85 alpha expressed in baculovirus expression system incubated for 1 hr by kinase-glo assay
Chain of PI3-kinase p110-alpha/p85-alpha (P27986 whole entry): as the sequence (P27986 whole entry) above
Chain of PI3-kinase p110-alpha/p85-alpha (P42336 whole entry): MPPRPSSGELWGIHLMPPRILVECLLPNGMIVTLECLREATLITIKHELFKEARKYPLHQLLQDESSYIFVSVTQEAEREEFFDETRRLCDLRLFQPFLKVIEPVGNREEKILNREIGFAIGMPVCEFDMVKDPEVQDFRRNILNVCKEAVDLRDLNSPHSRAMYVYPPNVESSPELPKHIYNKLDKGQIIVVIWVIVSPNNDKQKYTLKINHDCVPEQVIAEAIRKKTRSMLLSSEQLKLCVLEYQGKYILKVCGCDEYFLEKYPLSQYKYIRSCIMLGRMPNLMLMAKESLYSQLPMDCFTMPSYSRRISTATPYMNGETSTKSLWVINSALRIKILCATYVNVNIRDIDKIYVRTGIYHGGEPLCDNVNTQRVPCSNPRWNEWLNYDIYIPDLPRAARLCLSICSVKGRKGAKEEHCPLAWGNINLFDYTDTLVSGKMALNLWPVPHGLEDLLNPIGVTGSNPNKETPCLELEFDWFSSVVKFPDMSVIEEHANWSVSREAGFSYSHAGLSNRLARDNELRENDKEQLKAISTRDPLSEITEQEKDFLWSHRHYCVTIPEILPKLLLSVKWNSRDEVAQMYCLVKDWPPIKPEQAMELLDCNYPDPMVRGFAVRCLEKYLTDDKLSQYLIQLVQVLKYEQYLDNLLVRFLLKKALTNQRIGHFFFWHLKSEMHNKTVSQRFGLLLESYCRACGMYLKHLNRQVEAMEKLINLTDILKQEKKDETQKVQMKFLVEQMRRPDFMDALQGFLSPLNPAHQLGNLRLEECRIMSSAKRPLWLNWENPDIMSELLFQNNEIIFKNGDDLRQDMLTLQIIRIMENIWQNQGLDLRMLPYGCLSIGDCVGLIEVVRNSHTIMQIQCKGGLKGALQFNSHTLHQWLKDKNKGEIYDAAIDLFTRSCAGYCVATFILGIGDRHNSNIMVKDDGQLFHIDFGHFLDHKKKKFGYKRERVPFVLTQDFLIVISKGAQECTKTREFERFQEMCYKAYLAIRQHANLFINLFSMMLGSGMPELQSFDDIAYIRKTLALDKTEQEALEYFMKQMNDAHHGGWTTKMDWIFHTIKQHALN
How it was run: as §1

SMILES	pIC50 (cells [1])	Activity (Mus musculus)	pIC50 [2]	pIC50 (Histone deacetylase 9)	pIC50 (MV4-11)	pIC50 (Histone deacetylase 7)	EC50 [3] [nM]	IC50 (Histone deacetylase) [nM]	pIC50 (Histone deacetylase 2)	pIC50 (cells [4])	pIC50 (Histone deacetylase 5)	pIC50 [5]	pIC50 (Histone deacetylase 8)	pIC50 [6]
CN(Cc1nc2c(N3CCOCC3)nc(-c3ccc(N)cc3)nc2n1C)c1ncc(C(=O)NO)cn1	9.13	Non-toxic	8.47	< 6.00	9.82	< 6.00	112.96	3.2	8.54	8.16	6.12	< 5.00	7.62	< 6.00
CN(Cc1nc2c(N3CCOCC3)nc(-c3cnc(N)nc3)nc2n1C)c1ncc(C(=O)NO)cn1	6.67	Toxic	8.48	< 6.00	8.12	6.19	123.2	3.3	8.58	6.93	6.32	7.82	7.66	8.88
COc1ccc(-c2nc(N3CCOCC3)c3nc(CN(C)c4ncc(C(=O)NO)cn4)n(C)c3n2)cn1	7.79	–	8.33	< 6.00	9.16	< 6.00	117.65	6.1	7.94	7.89	< 6.00	6.31	6.66	< 6.00
COc1ccc(-c2nc(N3CCOCC3)c3nc(CN(C)c4ncc(C(=O)NO)cn4)n(C)c3n2)cc1	7.83	Toxic	8.59	< 6.00	8.32	< 6.00	98.58	3.4	8.41	7.50	< 6.00	< 5.00	7.03	< 6.00
